Data from ChEMBL document CHEMBL1128552, “8-Amino-3-benzyl-1,2,4-triazolo[4,3-a]pyrazines. Synthesis and anticonvulsant activity” (J Med Chem, 1995).

Columns and labels:
[1] = tested on: Rattus norvegicus; experiment: The compound was tested for anticonvulsant activity against Maximal Electroshock-Induced Seizures(MES) in intraperitoneal administration.; format: functional; conditions: ip
Summary of the method: (§1)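 Male Wistar rats (Charles River), maximal electroshock seizure test. Compounds given as solutions or fine dispersions in water or 0.5% methylcellulose; poorly soluble samples micronized. Initial screen at 25 mg/kg ip. ED50 is the dose protecting 50% against hind-limb extensor component, calculated by Miller–Tainter method. Either four doses with at least 12 animals each (with standard error), or three doses with six animals each.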

[2] = tested on: Rattus norvegicus; experiment: The compound was tested for anticonvulsant activity against Maximal Electroshock-Induced Seizures(MES) in Wistar male rat, after peroral administration.; format: functional; conditions: po; summary of the method: as §1
[3] = Dissociation constant was measured; format: physicochemical
[4] = Lipophilicity was measured; format: physicochemical; conditions: octanol/water

| SMILES | ED50 [1] | ED50 [2] | pKa [3] | logP [4] |
| --- | --- | --- | --- | --- |
| CNc1nccn2c(Cc3ccccc3)nnc12 | 6 mg/kg | 16 mg/kg | – | – |
| CNc1nccn2c(Cc3c(F)cccc3F)nnc12 | 2 mg/kg | 3 mg/kg | – | – |
| Nc1ncnc2c1ncn2Cc1ccccc1F | 4.5 mg/kg | 12 mg/kg | – | – |
| Nc1nccn2c(Cc3c(F)cccc3F)nnc12 | 4 mg/kg | 7 mg/kg | – | – |
| Nc1nccn2c(Cc3cccc(F)c3)nnc12 | > 25 mg/kg | – | – | – |
| CNc1ncnc2c1ncn2Cc1ccccc1F [BW-A78U] | 1.7 mg/kg | 2.5 mg/kg | 3.88 | 1.86 |
| CNc1nccn2c(Cc3cccc(F)c3)nnc12 | 4 mg/kg | 20 mg/kg | – | – |
| CNc1nccn2c(Cc3ccccc3F)nnc12 | 5 mg/kg | 2.6 mg/kg | 4.02 | 1.56 |
| Nc1nccn2c(Cc3ccccc3F)nnc12 | 9 mg/kg | 8 mg/kg | – | – |
| Nc1nccn2c(Cc3cc(F)ccc3F)nnc12 | 7 mg/kg | 20 mg/kg | – | – |
| CNc1nccn2c(Cc3cc(F)ccc3F)nnc12 | 4 mg/kg | 10 mg/kg | – | – |
| Nc1nccn2c(Cc3ccc(F)cc3)nnc12 | > 25 mg/kg | – | – | – |
| O=C1NC(=O)C(c2ccccc2)(c2ccccc2)N1 [PHENYTOIN] | 10 mg/kg | 20 mg/kg | – | – |
| CNc1nccn2c(Cc3ccc(F)cc3)nnc12 | 25 mg/kg | – | – | – |
